Measured values of several laboratories.
Effect on: enzyme activity
Mode: inhibitor
FGFR1: Fibroblast growth factor receptor 1 (FGFR1, Homo sapiens, UniProt P11362)
FGFR1 V561M: Fibroblast growth factor receptor 1 (FGFR1, Homo sapiens, UniProt P11362, V561M)

With `FC(F)c1nc2ccccc2n1-c1nc(N2CCOCC2)nc(N2CCOCC2)n1` the remaining activity was 102% (FGFR1; 10 µM).
`CCCOc1ccc(OC)c(F)c1C(=O)c1ccc(C(=O)N[C@@H]2CNC[C@H]2NC(=O)c2ccc3[nH]ncc3c2)cc1` has a remaining activity of 23% (FGFR1 V561M; 10 µM).
The remaining activity of `O=C(Nc1cnn(-c2csc(C(=O)NC3COC3)c2)c1)Nc1ccccc1Cl` is reported as 95.9% (FGFR1; 5 µM).
With `CC(C)(C)c1nc2c(s1)c1nc(N)ncc1c1ccc(NS(=O)(=O)c3c(F)cccc3F)c(F)c12` the remaining activity was 90% (FGFR1; radiometric; 1 µM).
`Oc1cccc(-c2nc(N3CCOCC3)c3oc4ncccc4c3n2)c1` has a remaining activity of 118% (FGFR1; 10 µM).
For `Nc1nc(Nc2ccccc2)sc1C(=O)c1c(F)cccc1F`, the remaining activity was 64% (FGFR1; 10 µM).
For `Cc1sc(C(=O)NC2COC2)cc1-n1cc(NC(=O)Nc2c(F)cccc2Cl)cn1`, the remaining activity was 114% (FGFR1; 10 µM).
For `CCN(CC)CCNC(=O)c1c(C)[nH]c(/C=C2\C(=O)Nc3ccc(F)cc32)c1C`, the remaining activity was 22% (FGFR1; 1 µM).
`COc1cc(Nc2cnc(C#N)c(O[C@H](C)CN(C)C)n2)ncc1-c1cnn(C)c1` gave a remaining activity of 107% (FGFR1; radiometric; 1 µM).
`CCN(CC)c1ccc(C2=NNC(=O)CC2C)cc1[N+](=O)[O-]` (stereo not drawn) has a remaining activity of 90% (FGFR1; 10 µM).
`Cc1cnc(NC2CCOCC2)nc1-n1cnc(C(=O)NC(CN)c2cc(F)cc(Cl)c2)c1` (stereo not drawn) has a remaining activity of 104% (FGFR1 V561M; radiometric; 1 µM).
The remaining activity of `Cc1[nH]c(/C=C2\C(=O)Nc3ccc(F)cc32)c(C)c1C(=O)N[C@H]1CCN(C(=O)N(C)C)C1` is reported as 90% (FGFR1; 1 µM).
